Each block holds one molecule with its values, some of them ahead of it. Activity calls are given as the source filed them. No cut-off for these calls is given here.
Legend:
[1] = Inhibition of KIX domain of CBP interaction with KID domain of CREB after 20-24 hrs by Renilla luciferase complementation assay
How it was run: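 RLucC-KIX (20 ng) and KID-RLucN lysate (1.0 µg) per reaction in Renilla lysis buffer with compound, incubated at 4 °C for 20–24 h; residual luminescence read with benzyl-coelenterazine in PBS pH 7.4.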

[2] = tested on: MDA-MB-468; test: Growth inhibition of human MDA-MB-468 cells after 72 hrs by MTT assay; assay type: functional; conditions: MDA-MB-468, 72 h
[3] = Inhibition of CREB-mediated gene transcription in human HEK293T cells by renilla luciferase reporter assay; assay type: cell-based; conditions: HEK-293T
How it was run: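 HEK 293T cells transfected with pCRE-RLuc, replated after 3 h and attached overnight; compound added, then forskolin (final 10 µM) 30 min later; 5 h at 37 °C.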

[4] = tested on: MDA-MB-231; test: Growth inhibition of human MDA-MB-231 cells after 72 hrs by MTT assay; assay type: functional; conditions: MDA-MB-231, 72 h
[5] = tested on: MCF7; test: Growth inhibition of human MCF7 cells after 72 hrs by MTT assay; assay type: functional; conditions: MCF7, 72 h
[6] = tested on: A549; test: Growth inhibition of human A549 cells after 72 hrs by MTT assay; assay type: functional; conditions: A549, 72 h
[7] = tested on: MCF7; test: Cytotoxicity against human MCF7 cells expressing wild type CREB assessed as reduction in cell proliferation at 10 to 50 uM after 48 hrs by MTT assay; assay type: functional, cell-based
How it was run: (§1)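 MCF-7 cells stably transfected with Flag-tagged VP16-CREB (G418 2 mg/mL selection; expression checked by anti-FLAG blot) alongside parental MCF-7. Compound at indicated concentrations in triplicate for 48 h; live cells quantified with MTT reagent; Student's t-test.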

[8] = tested on: MCF7; test: Cytotoxicity against human MCF7 cells expressing VP16-CREB mutant assessed as reduction in cell proliferation at 10 to 50 uM after 48 hrs by MTT assay; assay type: functional, cell-based; how it was run: as §1
[9] = tested on: A549; test: Induction of apoptosis in human A549 cells assessed as necrotic cells at 5 uM after 48 hrs by Annexin V-FITC/PI staining based flow cytometry (reference value: 1.5%); assay type: functional
[10] = tested on: A549; test: Induction of apoptosis in human A549 cells assessed as late apoptotic cells at 7.5 uM after 48 hrs by Annexin V-FITC/PI staining based flow cytometry (reference value: 2.98%); assay type: functional
[11] = target: Cellular tumor antigen p53 (Homo sapiens) (UniProt P04637); test: Inhibition of p53 transfected in HEK293T cells assessed as gene transcription after 5 hrs by Renilla luciferase reporter assay; assay type: cell-based; conditions: HEK-293T
[12] = tested on: A549; test: Induction of apoptosis in human A549 cells assessed as early apoptotic cells at 10 uM after 48 hrs by Annexin V-FITC/PI staining based flow cytometry (reference value: […]); assay type: functional
[13] = tested on: A549; test: Induction of apoptosis in human A549 cells assessed as PARP cleavage at 5 to 10 uM after 48 hrs by Western blot analysis; assay type: functional, cell-based
How it was run: (§2)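 Exponentially growing A549 cells treated 48 h; washed in cold PBS, lysed in NP-40 buffer (50 mM Tris pH 8.0, 5 mM EDTA, 150 mM NaCl, 1 mM DTT, 0.5% NP-40) with 8 M urea. Equal protein on 10% SDS-PAGE, PVDF transfer, antibody detection; GAPDH loading control.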

[14] = tested on: A549; test: Induction of apoptosis in human A549 cells assessed as early apoptotic cells at 7.5 uM after 48 hrs by Annexin V-FITC/PI staining based flow cytometry (reference value: […]); assay type: functional
[15] = tested on: A549; test: Inhibition of CREB in human A549 cells assessed as reduction in VEGF gene expression at 10 uM after 4 hrs by quantitative RT-PCR analysis; assay type: cell-based
[16] = tested on: A549; test: Induction of apoptosis in human A549 cells assessed as viable cells at 5 uM after 48 hrs by Annexin V-FITC/PI staining based flow cytometry (reference value: 91.6%); assay type: functional; conditions: A549, 48 h, read-out: Activity
[17] = target: Cellular tumor antigen p53 (Homo sapiens) (UniProt P04637); test: Inhibition of p53 in human A549 cells assessed as effect on p21 gene expression at 1 to 10 uM after 4 hrs by quantitative RT-PCR analysis; assay type: cell-based
How it was run: (§3)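 A549 cells treated in duplicate for 4 h; total RNA DNase-treated (37 °C, 30 min), reverse-transcribed with random hexamers; qPCR with SYBR Green normalized to HPRT; one-way ANOVA.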

[18] = tested on: MCF7; test: Cytotoxicity against human MCF7 cells expressing wild type CREB assessed as reduction in cell proliferation at 0.5 to 10 uM after 48 hrs by MTT assay; assay type: functional, cell-based; how it was run: as §1
[19] = tested on: A549; test: Inhibition of CREB in human A549 cells assessed as reduction in Bcl-2 gene expression at 1 to 10 uM after 4 hrs by quantitative RT-PCR analysis; assay type: cell-based; how it was run: as §3
[20] = tested on: A549; test: Induction of apoptosis in human A549 cells assessed as viable cells at 10 uM after 48 hrs by Annexin V-FITC/PI staining based flow cytometry (reference value: 91.6%); assay type: functional; conditions: A549, 48 h, read-out: Activity
[21] = tested on: A549; test: Induction of apoptosis in human A549 cells assessed as late apoptotic cells at 10 uM after 48 hrs by Annexin V-FITC/PI staining based flow cytometry (reference value: 2.98%); assay type: functional
[22] = tested on: A549; test: Induction of apoptosis in human A549 cells assessed as necrotic cells at 10 uM after 48 hrs by Annexin V-FITC/PI staining based flow cytometry (reference value: 1.5%); assay type: functional
[23] = tested on: HFF; test: Cytotoxicity against human HFF cells assessed as effect on cell viability at 5 to 10 uM after 48 hrs by trypan blue exclusion assay; assay type: cell-based
How it was run: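 HFF cells (maintained in DMEM, 10% FBS, 37 °C, 5% CO2) exposed to increasing compound concentrations in triplicate for 48 h; live cells counted by trypan blue exclusion.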

[24] = tested on: A549; test: Induction of apoptosis in human A549 cells assessed as necrotic cells at 7.5 uM after 48 hrs by Annexin V-FITC/PI staining based flow cytometry (reference value: 1.5%); assay type: functional
[25] = tested on: A549; test: Induction of apoptosis in human A549 cells assessed as early apoptotic cells at 5 uM after 48 hrs by Annexin V-FITC/PI staining based flow cytometry (reference value: […]); assay type: functional
[26] = tested on: A549; test: Inhibition of CREB in human A549 cells assessed as reduction in Bcl-2 protein expression at 5 to 10 uM after 48 hrs by Western blot analysis; assay type: cell-based; how it was run: as §2
[27] = target: Cellular tumor antigen p53 (Homo sapiens) (UniProt P04637); test: Inhibition of p53 in human A549 cells assessed as effect on p21 protein expression at 5 to 10 uM after 48 hrs by Western blot analysis; assay type: cell-based; how it was run: as §2
[28] = tested on: A549; test: Induction of apoptosis in human A549 cells assessed as late apoptotic cells at 5 uM after 48 hrs by Annexin V-FITC/PI staining based flow cytometry (reference value: 2.98%); assay type: functional
[29] = tested on: HMEC; test: Cytotoxicity against HMEC assessed as effect on cell viability at less than or equal to 10 uM after 48 hrs by trypan blue exclusion assay; assay type: cell-based; conditions: human
How it was run: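 HMEC grown in MEGM complete medium, switched to DMEM with 10% FBS and penicillin/streptomycin on the day of treatment; compound added at various concentrations, triplicate, 48 h at 37 °C, 5% CO2. Live cells counted by trypan blue exclusion; one-way ANOVA.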

[30] = tested on: A549; test: Induction of apoptosis in human A549 cells assessed as viable cells at 7.5 uM after 48 hrs by Annexin V-FITC/PI staining based flow cytometry (reference value: 91.6%); assay type: functional; conditions: A549, 48 h, read-out: Activity
[31] = tested on: A549; test: Inhibition of CREB in human A549 cells assessed as reduction in VEGF level at 2.5 to 10 uM after 24 hrs by ELISA; assay type: cell-based
How it was run: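 A549 cells treated in duplicate for 24 h; VEGF in culture medium measured by ELISA and normalized to medium protein concentration; one-way ANOVA.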

[32] = tested on: MCF7; test: Cytotoxicity against human MCF7 cells expressing VP16-CREB mutant assessed as effect on cell proliferation at 0.5 to 10 uM after 48 hrs by MTT assay; assay type: functional, cell-based; how it was run: as §1

Chain of Cellular tumor antigen p53 (Homo sapiens) (P04637 whole entry, looked up): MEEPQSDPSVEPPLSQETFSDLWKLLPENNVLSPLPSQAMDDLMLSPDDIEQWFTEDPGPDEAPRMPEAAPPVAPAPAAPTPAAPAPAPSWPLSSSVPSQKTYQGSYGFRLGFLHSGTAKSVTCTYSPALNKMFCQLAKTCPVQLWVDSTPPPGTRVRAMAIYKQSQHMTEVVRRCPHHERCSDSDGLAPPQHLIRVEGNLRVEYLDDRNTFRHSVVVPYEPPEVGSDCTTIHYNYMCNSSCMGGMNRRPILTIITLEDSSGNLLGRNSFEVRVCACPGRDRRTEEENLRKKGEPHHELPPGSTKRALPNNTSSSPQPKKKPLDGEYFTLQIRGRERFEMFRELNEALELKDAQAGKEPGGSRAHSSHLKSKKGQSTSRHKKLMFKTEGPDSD

SMILES: O=C(Nc1ccc(O)cc1)c1cc2ccccc2cc1O
IC50 [1]: 28.2 µM
GI50 [2]: 65.3 µM
IC50 [3]: 40.5 µM
GI50 [4]: > 100 µM
GI50 [5]: 9.52 µM
GI50 [6]: 28.1 µM

SMILES: CN(C(=O)c1cc2ccccc2cc1O)c1ccc(Cl)cc1
Activity [7]: Active
Activity [8]: Active

SMILES: O=C(Nc1cccc(Cl)c1)c1cc2ccccc2cc1O
IC50 [1]: > 50 µM
GI50 [2]: 2.58 µM
IC50 [3]: 2.7 µM
GI50 [4]: 4.91 µM
GI50 [5]: 2.43 µM
GI50 [6]: 3.68 µM

SMILES: O=C(Nc1ccc(C(F)(F)F)cc1)c1cc2ccccc2cc1O
IC50 [1]: > 50 µM
GI50 [2]: 63.3 µM
IC50 [3]: 6.75 µM
GI50 [4]: 64.2 µM
GI50 [5]: 3.62 µM
GI50 [6]: 4.15 µM

SMILES: O=C(Nc1ccc(I)cc1)c1cc2ccccc2cc1O
IC50 [1]: 34.5 µM
GI50 [2]: 2.94 µM
IC50 [3]: 4.98 µM
GI50 [4]: 7.87 µM
GI50 [5]: 9.76 µM
GI50 [6]: 5.51 µM

SMILES: COc1ccc(NC(=O)c2cc3ccccc3cc2O)cc1
IC50 [1]: > 50 µM
GI50 [2]: 79.3 µM
IC50 [3]: > 50 µM
GI50 [4]: 75.5 µM
GI50 [5]: 6.55 µM
GI50 [6]: 85.7 µM

More lines, main results first:

IC50 [1]: 25.4 µM
GI50 [2]: 57.1 µM
IC50 [3]: > 50 µM
GI50 [4]: > 100 µM
GI50 [5]: 28 µM
GI50 [6]: 51.6 µM
SMILES: Nc1ccc(NC(=O)c2cc3ccccc3cc2O)cc1

IC50 [1]: 1.73 µM
GI50 [2]: 2.78 µM
IC50 [3]: 4.86 µM
GI50 [4]: 11.4 µM
GI50 [5]: 4.16 µM
GI50 [6]: 6.78 µM
SMILES: O=C(Nc1ccc(F)cc1)c1cc2ccccc2cc1O

IC50 [1]: 2.39 µM
GI50 [2]: 4.19 µM
IC50 [3]: 3.73 µM
GI50 [4]: 11.6 µM
GI50 [5]: 2.09 µM
GI50 [6]: 3.57 µM
SMILES: O=C(Nc1ccc(F)c(F)c1)c1cc2ccccc2cc1O

IC50 [1]: 5.13 µM
GI50 [2]: 0.85 µM
IC50 [3]: 2.29 µM
GI50 [4]: 2.2 µM
GI50 [5]: 6.86 µM
GI50 [6]: 3.65 µM
SMILES: O=C(Nc1ccc(F)c(Cl)c1)c1cc2ccccc2cc1O

IC50 [1]: 16.3 µM
GI50 [2]: 63.4 µM
IC50 [3]: 20.7 µM
GI50 [4]: 35.5 µM
GI50 [5]: 15.8 µM
GI50 [6]: 25 µM
SMILES: O=C(Nc1ccncc1)c1cc2ccccc2cc1O

IC50 [1]: 1.69 µM
GI50 [2]: 5.69 µM
IC50 [3]: > 50 µM
GI50 [4]: 44.2 µM
GI50 [5]: 6.25 µM
GI50 [6]: 75.8 µM
SMILES: O=C(Nc1ccccn1)c1cc2ccccc2cc1O

IC50 [1]: 20.3 µM
GI50 [2]: 37.6 µM
IC50 [3]: > 50 µM
GI50 [4]: > 100 µM
GI50 [5]: 17.9 µM
GI50 [6]: 33.2 µM
SMILES: O=C(Nc1cnccn1)c1cc2ccccc2cc1O

IC50 [1]: 9.59 µM
GI50 [2]: 6.61 µM
IC50 [3]: 3.45 µM
GI50 [4]: 9.93 µM
GI50 [5]: 1.83 µM
GI50 [6]: 3.98 µM
SMILES: O=C(Nc1ccc(Br)cc1)c1cc2ccccc2cc1O

inhibition [11]: inactive
IC50 [1]: 2.9 µM
inhibition [17]: inactive
GI50 [2]: 1.46 µM
IC50 [3]: 2.29 µM
GI50 [4]: 2.35 µM
GI50 [5]: 2.81 µM
inhibition [27]: inactive
GI50 [6]: 2.9 µM
SMILES: O=C(Nc1ccc(Cl)cc1)c1cc2ccccc2cc1O
Activity [9]: 1.36%
Activity [10]: 2.9%
Activity [12]: 19.4%
Activity [13]: Active
Activity [14]: 10.1%
inhibition [15]: Active
viability at 5 µM [16]: 89.1%
Activity [18]: Active
inhibition [19]: Active
viability at 10 µM [20]: 75.9%
Activity [21]: 4.2%
Activity [22]: 0.58%
Activity [23]: Non-toxic
Activity [24]: 1.42%
Activity [25]: 6.5%
inhibition [26]: Active
Activity [28]: 3.06%
Activity [29]: Non-toxic
viability at 7.5 µM [30]: 85.6%
inhibition [31]: Active
Activity [32]: inactive

IC50 [1]: 5.43 µM
GI50 [2]: 6.65 µM
IC50 [3]: 5.72 µM
GI50 [4]: 17.2 µM
GI50 [5]: 2.27 µM
GI50 [6]: 4.83 µM
SMILES: O=C(Nc1ccccc1Cl)c1cc2ccccc2cc1O

Reference: ChEMBL document CHEMBL2203129, “Structure-activity relationship studies of naphthol AS-E and its derivatives as anticancer agents by inhibiting CREB-mediated gene transcription” (Bioorg Med Chem, 2012)
